system: SF-539; test: Growth inhibition of human SF-539 cells assessed as cell growth at 100 uM incubated for 48 hrs by sulforhodamine B assay relative to control; assay type: functional; conditions: read-out: Activity

SMILES | growth at 100 µM [%]
CCc1ccccc1NC(=O)c1sc2nc3c(cc2c1N)C(=O)CCC3 | -34

system: MDA-MB-231; test: Growth inhibition of human MDA-MB-231 cells assessed as cell growth at 100 uM incubated for 48 hrs by sulforhodamine B assay relative to control; assay type: functional; conditions: read-out: Activity

SMILES | growth at 100 µM [%]
CCc1ccccc1NC(=O)c1sc2nc3c(cc2c1N)C(=O)CCC3 | 4

system: UO-31; test: Growth inhibition of human UO-31 cells assessed as cell growth at 100 uM incubated for 48 hrs by sulforhodamine B assay relative to control; assay type: functional; conditions: read-out: Activity

SMILES | growth at 100 µM [%]
CCc1ccccc1NC(=O)c1sc2nc3c(cc2c1N)C(=O)CCC3 | 18

system: MDA-MB-468; test: Growth inhibition of human MDA-MB-468 cells assessed as cell growth at 0.1 uM incubated for 48 hrs by sulforhodamine B assay relative to control; assay type: functional; conditions: read-out: Activity

SMILES | growth at 0.1 µM [%]
CCc1ccccc1NC(=O)c1sc2nc3c(cc2c1N)C(=O)CCC3 | 75

system: A498; test: Growth inhibition of human A498 cells incubated for 48 hrs by sulforhodamine B assay; assay type: functional; conditions: not given
How it was run: (§1)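 NCI Developmental Therapeutics Program NCI60 panel. Compounds that were active in the 10 µM one-dose screen went on to dose–response testing. Growth at each concentration is expressed relative to untreated control (100%). GI50 (concentration giving 50% of maximal inhibition of proliferation) and TGI (concentration giving total growth inhibition) were derived from the curves.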

SMILES | GI50 [µM] | TGI [µM]
CCc1ccccc1NC(=O)c1sc2nc3c(cc2c1N)C(=O)CCC3 | 0.18 | 4

same assay, conditions: read-out: LC50 (the source's name)

SMILES | CC50 [µM]
CCc1ccccc1NC(=O)c1sc2nc3c(cc2c1N)C(=O)CCC3 | > 100

system: A549; test: Growth inhibition of human A549/ATCC cells assessed as cell growth at 100 uM incubated for 48 hrs by sulforhodamine B assay relative to control; assay type: functional; conditions: read-out: Activity; how it was run: as §1

SMILES | growth at 100 µM [%]
CCc1ccccc1NC(=O)c1sc2nc3c(cc2c1N)C(=O)CCC3 | 12

system: SF-268; test: Growth inhibition of human SF-268 cells assessed as cell growth at 100 uM incubated for 48 hrs by sulforhodamine B assay relative to control; assay type: functional; conditions: read-out: Activity

SMILES | growth at 100 µM [%]
CCc1ccccc1NC(=O)c1sc2nc3c(cc2c1N)C(=O)CCC3 | 12

system: SW-620; test: Growth inhibition of human SW-620 cells incubated for 48 hrs by sulforhodamine B assay; assay type: functional; conditions: not given
How it was run: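 NCI DTP 60-line human tumour panel. Dose-response curves were run only for ligands active in the initial 10 µM screen. GI50 (concentration giving 50% of maximal inhibition of proliferation) and TGI (concentration giving total growth inhibition) were derived from these curves.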

SMILES | GI50 [µM] | LC50 (concentration killing 50% of cells) [µM] | TGI [µM]
CCc1ccccc1NC(=O)c1sc2nc3c(cc2c1N)C(=O)CCC3 | 0.322 | > 100 | > 100

system: K562; test: Growth inhibition of human K562 cells assessed as cell growth at 100 uM incubated for 48 hrs by sulforhodamine B assay relative to control; assay type: functional; conditions: read-out: Activity

SMILES | growth at 100 µM [%]
CCc1ccccc1NC(=O)c1sc2nc3c(cc2c1N)C(=O)CCC3 | 13

system: CCRF-CEM; test: Growth inhibition of human CCRF-CEM cells incubated for 48 hrs by sulforhodamine B assay; assay type: functional; conditions: not given; how it was run: as §1

SMILES | GI50 [µM] | LC50 [µM] | TGI [µM]
CCc1ccccc1NC(=O)c1sc2nc3c(cc2c1N)C(=O)CCC3 | 0.328 | > 100 | > 100

system: HCC 2998; test: Growth inhibition of human HCC 2998 cells assessed as cell growth at 1 uM incubated for 48 hrs by sulforhodamine B assay relative to control; assay type: functional; conditions: read-out: Activity; how it was run: as §1

SMILES | growth at 1 µM [%]
CCc1ccccc1NC(=O)c1sc2nc3c(cc2c1N)C(=O)CCC3 | 56

system: SNB-75; test: Growth inhibition of human SNB-75 cells assessed as cell growth at 0.01 uM incubated for 48 hrs by sulforhodamine B assay relative to control; assay type: functional; conditions: read-out: Activity

SMILES | growth at 0.01 µM [%]
CCc1ccccc1NC(=O)c1sc2nc3c(cc2c1N)C(=O)CCC3 | 73

system: SNB-19; test: Growth inhibition of human SNB-19 cells assessed as cell growth at 1 uM incubated for 48 hrs by sulforhodamine B assay relative to control; assay type: functional; conditions: read-out: Activity

SMILES | growth at 1 µM [%]
CCc1ccccc1NC(=O)c1sc2nc3c(cc2c1N)C(=O)CCC3 | 45

system: COLO 205; test: Growth inhibition of human COLO 205 cells assessed as cell growth at 1 uM incubated for 48 hrs by sulforhodamine B assay relative to control; assay type: functional; conditions: read-out: Activity; how it was run: as §1

SMILES | growth at 1 µM [%]
CCc1ccccc1NC(=O)c1sc2nc3c(cc2c1N)C(=O)CCC3 | -34

system: BT-549; test: Growth inhibition of human BT-549 cells assessed as cell growth at 1 uM incubated for 48 hrs by sulforhodamine B assay relative to control; assay type: functional; conditions: read-out: Activity

SMILES | growth at 1 µM [%]
CCc1ccccc1NC(=O)c1sc2nc3c(cc2c1N)C(=O)CCC3 | 50

system: NCI-H522; test: Growth inhibition of human NCI-H522 cells assessed as cell growth at 1 uM incubated for 48 hrs by sulforhodamine B assay relative to control; assay type: functional; conditions: read-out: Activity

SMILES | growth at 1 µM [%]
CCc1ccccc1NC(=O)c1sc2nc3c(cc2c1N)C(=O)CCC3 | 34

system: SK-OV-3; test: Growth inhibition of human SK-OV-3 cells assessed as cell growth at 100 uM incubated for 48 hrs by sulforhodamine B assay relative to control; assay type: functional; conditions: read-out: Activity

SMILES | growth at 100 µM [%]
CCc1ccccc1NC(=O)c1sc2nc3c(cc2c1N)C(=O)CCC3 | -4

— ChEMBL document CHEMBL4715736, “Identification of anticancer agents based on the thieno[2,3-b]pyridine and 1H-pyrazole molecular scaffolds” (2016)
